# From PubChem BioAssay
# NR2E3 ag-1 = activates human photoreceptor nuclear receptor NR2E3 | hit rate 0.12% among 320,000 | Q9Y5X4 | inhibition of corepressor binding, % at 4.78 µM | AID 2300 | GST-NR2E3/biotin-RetCOR TR-FRET, 1536-well;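 active means percent inhibition above the cutoff of mean plus 3 SD of all tested compounds, set per screening campaign, cut at about 20% in these data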;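 further: 0% = DMSO wells and 100% = biotin wells as full block of FRET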
#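 System: GST-tagged NR2E3 plus biotinylated RetCOR corepressor; Amount: 1.35 nM GST-tagged NR2E3 final; Dosing: single nominal compound dose of 4.8 µM; Schedule: 5 h incubation at 4 °C; Technique: TR-FRET with europium anti-GST and streptavidin-D2, 340 nm excitation; Controls: biotin wells as high control, 0.6% DMSO wells as low control.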
# CHT block = inhibits the human high affinity choline transporter; Q9GZV3; CHT-expressing cells, membrane potential dye, choline response; stronger effect = lower value; B-score at 10 µM; hit rate 0.86% among 310,000; AID 488975;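 active means B-score over 3 SD under the library average, and starting fluorescence ratio not unusually high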;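 further: choline stimulus applied at its EC90 after an EC20 pre-addition; B-score computed on integrated fluorescence ratio after choline addition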
# Target sequence (Q9GZV3 whole entry, looked up): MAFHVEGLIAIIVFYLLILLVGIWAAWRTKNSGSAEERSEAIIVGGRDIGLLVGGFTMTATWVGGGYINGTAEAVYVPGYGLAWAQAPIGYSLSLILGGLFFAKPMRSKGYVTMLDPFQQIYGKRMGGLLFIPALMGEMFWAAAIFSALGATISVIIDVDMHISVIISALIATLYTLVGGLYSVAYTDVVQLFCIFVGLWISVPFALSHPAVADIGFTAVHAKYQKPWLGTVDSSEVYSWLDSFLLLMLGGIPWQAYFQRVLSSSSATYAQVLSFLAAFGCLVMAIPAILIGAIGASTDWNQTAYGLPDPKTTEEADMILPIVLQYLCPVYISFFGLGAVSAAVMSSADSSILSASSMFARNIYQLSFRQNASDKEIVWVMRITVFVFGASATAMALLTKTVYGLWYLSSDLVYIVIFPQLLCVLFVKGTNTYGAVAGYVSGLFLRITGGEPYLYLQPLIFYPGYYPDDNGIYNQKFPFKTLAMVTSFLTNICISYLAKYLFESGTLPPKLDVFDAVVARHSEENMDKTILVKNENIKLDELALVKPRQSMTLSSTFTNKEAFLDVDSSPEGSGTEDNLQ
# GalR3 antag = human GalR3 antagonism; AID 651719; HEK293 GalR3-CNG cAMP membrane potential fluorescence; galR3 body fused to GalR1 C-terminus; O60755; hit rate 0.44% among 360,000; inhibition, % at 3 µM;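 active means inhibition above the screen-wide average plus 3 SD, cut at about 13% in these data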;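 further: forskolin and galanin both at EC90 stimulate the cells; cAMP rise reported by CNG channel membrane potential dye signal; 0% = forskolin plus galanin with DMSO and 100% = forskolin alone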
# NR2E3 ag-2 = agonists of human NR2E3 nuclear receptor; CHO-S Gal4-NCOR/VP16-NR2E3 two-hybrid, luciferase; AID 602229; inhibition of corepressor binding, % at 3.98 µM; Q9Y5X4; hit rate 0.35% among 360,000;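 active means inhibition above the mean of all tested compounds plus 3 SD, cut at about 70% in these data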;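 further: 0% = DMSO with NR2E3 transfected cells and 100% = cells lacking NR2E3 construct; higher means lower luciferase signal from less NR2E3 corepressor binding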
# COUP-TFII inh = inhibitors of human COUP-TFII (NR2F2); P24468; HEK293T NGFI-A luciferase reporter, luminescence; inhibition, % at 8.6 µM; hit rate 0.7% among 370,000; AID 686940;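 active means inhibition above a per-plate cutoff, mean inhibition of test wells between control levels plus 3 SD, cut at about 38% in these data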;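 further: cells cotransfected with COUP-TFII expression vector driving the NGFI-A reporter; 0% = median of COUP-TF2 test wells and 100% = reporter-only cells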
# CHT allo act = human CHT allosteric activation; CHT-expressing cells, membrane potential dye, choline EC20; stronger effect = higher value; LV-AA mutant CHT in HEK293 cells; B-score at 10 µM; hit rate 0.49% among 310,000;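 active means initial fluorescence not abnormally high and integrated response B-score, plate-corrected, over 3 SD above library mean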
# CHT activ conf = human CHT activation, confirmatory screen. shares compounds with CHT allo act. CHT-expressing cells, membrane potential dye fluorescence (FDSS); % of choline EC20–EC90 response window; HEK293 expressing CHT LV-AA mutant; choline added at its EC20. activation, % at 10 µM. hit rate 91% among 2,500. AID 504833;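 active means primary screen active, with duplicate mean activation above negative control mean plus 3 SD, cut at about 11% in these data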
# HEK293 MP dye = CHT activator counter-screen hit in parental HEK293 cells. ratio readout change at 10 µM, hits read low. membrane potential dye fluorescence (FDSS); measured after EC20 choline addition. shares compounds with CHT allo act. hit rate 62% among 2,500;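 active means duplicate-averaged ratio beyond 3 SD from buffer wells, up or down, though filed actives are nearly all decreases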
# An asterisk follows results filed as active; i = inactive; · = not tested or not shown. Rows were chosen to be rich in hits. Some 2.3% of all compounds tested hit in one or more screens of this group.
SMILES,NR2E3 ag-1,CHT block,GalR3 antag,NR2E3 ag-2,COUP-TFII inh,CHT allo act,CHT activ conf,HEK293 MP dye
Clc1ccc(-c2cn(-c3ccccc3)c3[n+]2CCS3)cc1,2,i,-4,11,11,i,41*,-40*
CC1CCN(c2ccc(NC(=O)Cc3ccccc3)cc2)CC1,1,i,-2,-63,-22,i,·,·
Cn1nnc2cc(C(=O)Nc3cccnc3)ccc21,1,i,2,-24,-30,6.7*,52*,-34*
Cc1cc(NCCCn2ccnc2)n2nc(C)c(-c3ccccc3)c2n1,2,i,-3,-85,-40,8.5*,47*,-57*
Cc1oc(C(C)(C)C)cc1C(=O)Nc1cccc(/C=C\C(=O)O)c1,-1,i,-5,-17,0,i,·,·
CCCCN1CCN(C(=O)Cn2c(=O)c3ccccc3n(CC)c2=O)CC1,·,·,·,·,1,·,·,·
COC(=O)Cn1nc(-c2ccccc2)c2cccc(C(F)(F)F)c21,·,·,·,·,-10,·,·,·
COc1ccccc1NS(=O)(=O)c1cc([N+](=O)[O-])ccc1N/N=C/c1sc(N2CCOCC2)nc1-c1ccccc1,3,i,-3,-34,-9,i,23*,i
Nc1ncnc2c1ncn2[C@@H]1O[C@H](CO)[C@@H](O)[C@@H]1O,1,i,·,30,-7,i,·,·
CC(=NCCCn1ccnc1)c1c(C)[nH]n(-c2ccc([N+](=O)[O-])cc2)c1=O,0,i,-7,-11,5,7.8*,49*,-44*
C[C@H](O)[C@@H]1CN2CCc3c([nH]c4c(-c5ccccc5)cccc34)[C@@H]2C[C@@H]1N(C)C(=S)NCCc1ccccc1,·,·,-8,·,2,·,·,·
O=C(C[n+]1cc(-c2ccc(Br)cc2)n2c1CCCCC2)c1ccccc1,5,i,-6,7,29,i,23*,i
Cc1cc[n+](CC(=O)c2cccc([N+](=O)[O-])c2)c2ccccc12,0,i,-11,16,4,8.8*,49*,-58*
O=C(COc1ccccc1)NCC(c1ccco1)N1CCN(c2ccccc2)CC1 (stereo not given),0,i,-4,19,11,8*,45*,i
COc1nc(OC)nc(N2CCC(C(=O)N(C)Cc3ccco3)CC2)n1,·,·,·,·,9,·,·,·
Cc1ccc2cccc(OCc3nnc(SCC(=O)O)n3C)c2n1,1,i,-3,-25,8,i,51*,-53*
O=C(C1CCN(Cc2ccc(F)cc2)CC1)N(CCc1ccccc1)Cc1ccccc1,2,i,-5,0,-6,6.8*,29*,i
C=CCNC(=O)CSc1nc2c(c(=O)[nH]1)CCCC2,·,·,·,·,7,·,·,·
CCCC(c1nnnn1C(C)(C)CC)N1CCN(C2CCCC2)CC1 (stereo not given),-1,i,-5,6,-14,8.4*,51*,i
Cc1ccc(-n2nc3c(=O)n(CC(=O)NCCCc4ccccc4)nc(C)c3c2C)cc1,1,i,-9,20,12,i,·,·
CCOC(=O)c1ccc2c(c1)n(CC)c(/C=C/Nc1ccccc1)[n+]2CC,2,i,-2,1,-3,i,32*,-83*
O=C1CN(C(=O)c2ccccc2[N+](=O)[O-])C(c2ccccc2)c2cc(Br)ccc2N1 (stereo not given),1,i,-13,-20,19,6.7*,24*,i
CCOC(=O)[C@]12CCCC=C1N(CCCOC)C(=O)[C@@H]2CC(=O)N1CCCCC1,·,·,·,·,2,·,·,·
